Data as given in ChEMBL document CHEMBL1649102, “Stereochemical survey of digitoxin monosaccharides: new anticancer analogues with enhanced apoptotic activity and growth inhibitory effect on human non-small cell lung cancer cell” (ACS Med Chem Lett, 2011).
Active and inactive are the calls of the source. The rule behind the calls is not given here.

Legend:
[1] = Growth inhibition of human NCI60 cells; format: functional
Method in brief: (§1)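 NCI-60 cell lines grown in RPMI 1640 with 5% FBS and 2 mM L-glutamine, plated at 5,000–40,000 cells/well and preincubated 24 h. Time-zero plates were TCA-fixed. Drug was given at five concentrations (10-fold or ½-log dilutions from DMSO stock) for 48 h at 37°C. Cells were TCA-fixed, stained with SRB, and read at 515 nm. GI50 is where [(Ti−Tz)/(C−Tz)]×100 = 50.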

[2] = test system: RXF 393; experiment: Growth inhibition of human RXF393 cells; format: functional; method in brief: as §1
[3] = test system: DU-145; experiment: Growth inhibition of human DU145 cells; format: functional; method in brief: as §1
[4] = test system: SN12C; experiment: Growth inhibition of human SN12C cells; format: functional
Method in brief: (§2)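 NCI-60 panel SRB assay. Cells in RPMI 1640 with 5% FBS and 2 mM L-glutamine, plated at 5,000-40,000 cells/well and grown 24 h before dosing; time-zero plates TCA-fixed. Five concentrations (10-fold or ½ log dilutions, from DMSO stock) applied for 48 h at 37°C. TCA fixation (16% final for suspension cells), SRB stain, absorbance 515 nm; GI50 from net protein increase versus control.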

[5] = test system: UO-31; experiment: Growth inhibition of human UO31 cells; format: functional; method in brief: as §2
[6] = test system: NCI-H460; experiment: Cytotoxicity against human NCI-H460 cells assessed as cell death at 50 nM after 12 hrs by Hoechst-33342 staining and propidium iodide staining; format: functional, cell-based; settings: NCI-H460, 12 h
Method in brief: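 NCI-H460 cells were seeded at 50,000 cells/well for 12 h, then exposed 12 h in serum-free medium (DMSO <0.1%). Cells were stained with Hoechst 33342 (10 µg/ml) and propidium iodide (20 µg/ml) for 30 min at 37°C. Condensed or fragmented nuclei were scored by fluorescence microscopy, and apoptotic index = apoptotic/total nuclei ×100. Duplicate wells, ≥3 runs (N = 6).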

[7] = test system: A498; experiment: Growth inhibition of human A498 cells; format: functional; method in brief: as §1
[8] = test system: OVCAR-3; experiment: Growth inhibition of human OVCAR3 cells; format: functional; method in brief: as §1
[9] = test system: A549; experiment: Growth inhibition of human A549 cells; format: functional; method in brief: as §1
[10] = test system: MOLT-4; experiment: Growth inhibition of human MOLT4 cells; format: functional; method in brief: as §1
[11] = test system: ACHN; experiment: Growth inhibition of human ACHN cells; format: functional; method in brief: as §1
[12] = test system: HCT-116; experiment: Growth inhibition of human HCT116 cells; format: functional; method in brief: as §1
[13] = test system: NCI-H460; experiment: Induction of apoptosis human NCI-H460 cells assessed as cellular degradation at 50 nM after 12 hrs by Hoechst-33342 staining; format: functional
Method in brief: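 NCI-H460 seeded 50,000 cells/well for 12 h, then exposed 12 h in serum-free medium (DMSO <0.1%). Stained 30 min at 37°C with 10 µg/ml Hoechst 33342 plus 20 µg/ml propidium iodide. Condensed or fragmented nuclei scored by fluorescence microscopy; apoptotic index = apoptotic/total nuclei ×100. 2 replicate wells, ≥3 runs (N = 6).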

[14] = test system: 786-0; experiment: Growth inhibition of human 786-0 cells; format: functional; method in brief: as §1
[15] = test system: NCI-H460; experiment: Growth inhibition of human NCI-H460 cells after 48 hrs by MTT assay; format: functional; settings: NCI-H460, 48 h
Method in brief: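 NCI-H460 cells in RPMI 1640 with 10% FBS were seeded at 10,000 cells/well for 12 h. Drug was diluted 1000× from DMSO into 1% FBS medium (DMSO <0.1%). Time-course runs used 50 nM; dose–response runs used 48 h exposure. Viability was read by MTT (4 h), with formazan dissolved in DMSO for 45 min and read at 562 nm. Triplicate wells, ≥3 runs (N = 9), two-way ANOVA.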

[16] = test system: NCI-H460; experiment: Growth inhibition of human NCI-H460 cells; format: functional; method in brief: as §1
[17] = test system: CAKI-1; experiment: Growth inhibition of human Caki1 cells; format: functional; method in brief: as §1
[18] = test system: TK-10; experiment: Growth inhibition of human TK10 cells; format: functional; method in brief: as §2
[19] = test system: OVCAR-8; experiment: Growth inhibition of human OVCAR8 cells; format: functional; method in brief: as §1

| Structure (SMILES) | GI50 [1] | growth inhibition (GI) [2] | growth inhibition (GI) [3] | growth inhibition (GI) [4] | growth inhibition (GI) [5] | IC50 [6] | growth inhibition (GI) [7] | growth inhibition (GI) [8] | growth inhibition (GI) [9] | growth inhibition (GI) [10] | growth inhibition (GI) [11] | growth inhibition (GI) [12] | Activity [13] | growth inhibition (GI) [14] | GI50 [15] | growth inhibition (GI) [16] | growth inhibition (GI) [17] | growth inhibition (GI) [18] | growth inhibition (GI) [19] |
| --- | --- | --- | --- | --- | --- | --- | --- | --- | --- | --- | --- | --- | --- | --- | --- | --- | --- | --- | --- |
| C[C@@H]1O[C@@H](O[C@H]2CC[C@@]3(C)[C@H](CC[C@@H]4[C@@H]3CC[C@]3(C)[C@@H](C5=CC(=O)OC5)CC[C@]43O)C2)C=C[C@H]1O | 1 nM | – | – | – | – | – | – | – | – | – | – | – | – | – | – | – | – | – | – |
| C[C@H]1O[C@@H](O[C@H]2CC[C@@]3(C)[C@H](CC[C@@H]4[C@@H]3CC[C@]3(C)[C@@H](C5=CC(=O)OC5)CC[C@]43O)C2)C[C@H](O)[C@@H]1O | 25 nM | Active | Active | Active | Active | 74.8 nM | Active | Active | Active | Active | Active | Active | 28.8% | Active | 3.8 nM | Active | Active | Active | Active |
